The values below come from ChEMBL document CHEMBL1153088, “Discovery of benzo[g]indol-3-carboxylates as potent inhibitors of microsomal prostaglandin E(2) synthase-1” (Bioorg Med Chem, 2009).

The target in data set [1] is Prostaglandin G/H synthase 1 (Homo sapiens) (UniProt P23219). Briefly: Inhibition of COX1 in platelets assessed as inhibition of 12-HHT formation up to 30 uM uM by RP-HPLC. In short, it runs like this: (§1)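 Freshly isolated human platelets (10^8/ml PBS with 1 mM CaCl2) were preincubated with compound (DMSO ≤0.3%), then stimulated with 5 µM AA for 5 min at 37 °C. 12-HHT was extracted and quantified by RP-HPLC. Mean ± SE, n=3–5.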

Data set [2] deals with T1, Prostaglandin E synthase (Homo sapiens) (UniProt O14684).
T1 sequence (whole entry): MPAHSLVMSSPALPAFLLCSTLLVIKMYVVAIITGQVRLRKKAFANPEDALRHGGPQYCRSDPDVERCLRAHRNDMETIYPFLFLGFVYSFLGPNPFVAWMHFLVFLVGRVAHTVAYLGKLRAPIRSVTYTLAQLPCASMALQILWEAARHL
In words: Inhibition of mPGES1 in IL1-beta induced human A549 cells assessed as PGE2 production at 30 uM preincubated for 10 mins. Format: cell-based. Further details: scale not given: the % may be the effect or the level left. In short, it runs like this: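 Intact IL-1β-induced A549 cells (4×10^6/ml PBS, 1 mM CaCl2) were preincubated with compound (DMSO ≤0.3%) for 10 min at 37 °C. [3H]PGE2 was separated by RP-18 SPE/HPLC and counted by liquid scintillation.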

Data set [3] has as its target T1, Prostaglandin E synthase (Homo sapiens). Briefly: Inhibition of mPGES1 in IL1-beta induced human A549 cell microsomal membrane at 10 uM assessed as enzyme residual activity by PGE2 formation assay relative to untreated control. Format: microsomes. Particulars: Microsome. The method in brief: (§2)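 Microsomes from A549 cells treated with IL-1β (1 ng/ml, 72 h) were used at 50 µg/ml in 0.1 M potassium phosphate pH 7.4 with 2.5 mM glutathione. Compound (DMSO 1% final) was preincubated 15 min at 4 °C, then PGH2 was added (20 µM final) for 1 min at 4 °C.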

Data set [4] deals with T2, Prostaglandin G/H synthase 1 (Ovis aries) (UniProt P05979).
T2 sequence (whole entry): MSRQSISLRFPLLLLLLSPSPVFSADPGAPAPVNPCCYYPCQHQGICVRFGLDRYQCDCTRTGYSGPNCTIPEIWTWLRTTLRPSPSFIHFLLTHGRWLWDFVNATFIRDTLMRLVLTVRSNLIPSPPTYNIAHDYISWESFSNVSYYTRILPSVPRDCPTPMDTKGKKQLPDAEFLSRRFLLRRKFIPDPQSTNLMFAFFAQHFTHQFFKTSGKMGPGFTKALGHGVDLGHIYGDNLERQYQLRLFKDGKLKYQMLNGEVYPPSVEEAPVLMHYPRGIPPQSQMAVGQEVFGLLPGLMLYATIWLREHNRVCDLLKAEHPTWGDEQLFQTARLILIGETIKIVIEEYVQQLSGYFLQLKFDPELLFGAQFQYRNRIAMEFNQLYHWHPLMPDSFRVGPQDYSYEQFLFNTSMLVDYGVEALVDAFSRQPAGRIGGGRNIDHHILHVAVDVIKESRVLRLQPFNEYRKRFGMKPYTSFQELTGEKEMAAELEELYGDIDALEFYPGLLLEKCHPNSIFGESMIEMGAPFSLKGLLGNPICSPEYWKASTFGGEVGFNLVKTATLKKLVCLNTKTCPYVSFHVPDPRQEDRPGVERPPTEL
In words: Inhibition of ovine COX1 assessed as residual enzyme activity at 10 uM relative to untreated control. The method in brief: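 Purified ovine COX-1 (50 units) in 1 ml of 100 mM Tris pH 8 containing 5 mM glutathione, 5 µM hemoglobin and 100 µM EDTA was preincubated with compound for 5 min at 4 °C and prewarmed 60 s at 37 °C. The reaction was started with 5 µM AA and run 5 min at 37 °C, and 12-HHT was analysed by HPLC.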

Data set [5] deals with T3, Prostaglandin E synthase (Homo sapiens, UniProt O14684).
T3 sequence (O14684 whole entry): T1 sequence (whole entry)
Briefly: Inhibition of mPGES1 in IL1-beta induced human A549 cells assessed as PGE2 production preincubated for 10 mins. Format: cell-based. In short, it runs like this:
(§3)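 Intact IL-1β-induced A549 cells (4×10^6/ml PBS, 1 mM CaCl2) were preincubated with compound (DMSO ≤0.3%) for 10 min at 37 °C. They were then stimulated with 2.5 µM A23187 plus 1 µM AA and [3H]AA (18.4 kBq) for 15 min, and the reaction was stopped on ice. [3H]PGE2 was separated by RP-18 SPE/HPLC and counted by liquid scintillation.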

Data set [6] deals with T3, Prostaglandin E synthase. In words: Inhibition of mPGES1 in IL1-beta induced human A549 cell microsomal membrane assessed as blockade of conversion of PGH2 to PGE2. Format: microsomes, Microsome. In short, it runs like this:
as §2

Data set [7] concerns the target T4, Prostaglandin G/H synthase 2 (Homo sapiens) (UniProt P35354).
T4 sequence (whole entry): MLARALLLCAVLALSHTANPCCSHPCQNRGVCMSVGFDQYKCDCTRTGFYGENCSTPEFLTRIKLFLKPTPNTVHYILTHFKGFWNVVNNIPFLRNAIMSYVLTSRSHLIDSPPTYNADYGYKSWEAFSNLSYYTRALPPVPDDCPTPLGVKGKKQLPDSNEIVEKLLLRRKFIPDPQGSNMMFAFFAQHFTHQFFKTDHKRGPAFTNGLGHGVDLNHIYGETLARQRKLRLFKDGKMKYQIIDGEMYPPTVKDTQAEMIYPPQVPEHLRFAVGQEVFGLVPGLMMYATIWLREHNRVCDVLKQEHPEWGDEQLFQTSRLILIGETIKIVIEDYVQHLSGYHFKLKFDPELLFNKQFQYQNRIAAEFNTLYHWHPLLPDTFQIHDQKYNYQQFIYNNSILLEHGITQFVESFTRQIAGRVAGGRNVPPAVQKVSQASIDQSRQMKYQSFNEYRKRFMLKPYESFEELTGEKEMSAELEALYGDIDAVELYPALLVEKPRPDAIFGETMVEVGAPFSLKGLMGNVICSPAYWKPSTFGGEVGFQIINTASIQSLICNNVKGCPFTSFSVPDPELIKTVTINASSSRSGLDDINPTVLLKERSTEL
In words: Inhibition of COX2 in IL1-beta induced human A549 cells assessed as 6-keto-PGF1-alpha formation up to 30 uM preincubated for 15 mins by ELISA. Format: cell-based. The method in brief:
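A549 cells were induced with IL-1β (1 ng/ml, 72 h, 2% FCS). Cells at 5×10^6 per ml PBS with 1 mM CaCl2 were preincubated 15 min at 37 °C, then given 30 µM AA for 15 min at 37 °C, and the reaction was stopped on ice. Released 6-keto PGF1α was measured by monoclonal-antibody ELISA with β-galactosidase tracer read at 550 nm.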
A general note: In an ELISA, binding on a coated surface is turned into a signal by an enzyme label.

In data set [8] the target is T1, Prostaglandin E synthase (Homo sapiens). Briefly: Inhibition of mPGES1 in IL1-beta induced human A549 cells assessed as PGE2 production at 5 uM preincubated for 10 mins. Format: cell-based. In short, it runs like this:
as §3

The target is the same in data set [9]. Particulars: A549, Microsome, 0.3 uM.
Data set [10] shares this target. Particulars: A549, Microsome, 3 uM.
Data set [11] shares this target. The note with it: A549, Microsome, 3 uM. The source holds these as a separate data set.
Data set [12] has the same target. Particulars: A549, Microsome, 30 uM.
Data set [13] has as its target Prostaglandin G/H synthase 1 (Homo sapiens) (UniProt P23219). In words: Inhibition of COX1 in platelets assessed as inhibition of 12-HHT formation at 10 uM by RP-HPLC. The method in brief:
as §1

The test system of data set [14] is A549. In words: Toxicity in human A549 cells assessed as reduction of cell viability by MTT assay. The data set is classed as cell-based. The method in brief:
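A549 cells (4×10^4 per 100 µl) were plated for 16 h, then exposed to compounds at 30 µM (DMSO ≤0.3%) for 5 h. MTT was added for 4 h, formazan was solubilized in 10% SDS/20 mM HCl, and absorbance at 595 nm was read relative to vehicle-treated cells.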
A general note: Formazan colour is commonly taken as a measure of viable cells.

The subject of data set [15] is Rattus norvegicus. Briefly: Antiinflammatory activity in Wistar Han rat assessed as reduction in inflammatory cell numbers at 5 mg/kg, ip administered 30 mins before carrageenan challenge. The data set is classed as functional, organism-based. Further details: dose 5 mg/kg.
Data set [16] relates to Rattus norvegicus. Briefly: Antiinflammatory activity in Wistar Han rat assessed as reduction in exudate volume at 5 mg/kg, ip administered 30 mins before carrageenan challenge. Format: functional, organism-based. Further details: dose 5 mg/kg.
Data set [17] deals with Mus musculus. In words: Antiinflammatory activity in CD1 mouse assessed as inhibition of carrageenan-induced paw edema at 5 mg/kg, ip administered 30 mins before carrageenan challenge relative to untreated control. The data set is classed as functional. Particulars: route intraperitoneal. The method in brief:
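Male adult CD1 mice, n=10 per group, given the compound ip (vehicle 2% DMSO) 30 min before subplantar 1% λ-carrageenan in saline (0.05 ml). Paw volume was measured double blind by hydroplethysmometer just before injection and at 2, 4 and 6 h. Inhibition was taken at the 4 h reading versus vehicle.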
A general note: Carrageenan injected into the paw causes an acute inflammation.

Structures are written as SMILES. Active and inactive are the calls of the source. No cut-off for these calls is given here.

Chain of Prostaglandin G/H synthase 1 (Homo sapiens) (P23219 whole entry): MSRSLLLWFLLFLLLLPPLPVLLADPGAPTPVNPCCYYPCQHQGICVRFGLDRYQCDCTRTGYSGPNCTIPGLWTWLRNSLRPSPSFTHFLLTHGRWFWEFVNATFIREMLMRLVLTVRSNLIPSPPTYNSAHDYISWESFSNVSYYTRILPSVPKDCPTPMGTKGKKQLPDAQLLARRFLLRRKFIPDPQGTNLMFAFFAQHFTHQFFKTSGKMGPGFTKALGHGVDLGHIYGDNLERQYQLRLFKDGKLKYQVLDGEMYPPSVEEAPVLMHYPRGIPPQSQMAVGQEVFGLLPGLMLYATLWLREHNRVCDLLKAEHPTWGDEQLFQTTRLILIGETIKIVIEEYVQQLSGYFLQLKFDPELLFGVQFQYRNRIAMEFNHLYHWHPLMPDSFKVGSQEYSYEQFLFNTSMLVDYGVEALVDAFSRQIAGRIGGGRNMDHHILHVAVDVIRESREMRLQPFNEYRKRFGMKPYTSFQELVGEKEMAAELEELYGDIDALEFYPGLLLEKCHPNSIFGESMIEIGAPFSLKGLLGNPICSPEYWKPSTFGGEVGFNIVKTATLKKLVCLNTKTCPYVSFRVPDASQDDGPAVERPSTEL

A word on the inhibition: it is the percentage by which the read-out fell short of the control. The IC50 is the concentration that gives 50% inhibition. Turning to `CCOC(=O)c1c(Cc2ccccc2Cl)[nH]c2c1cc(O)c1ccccc12`, the inhibition entry in data set [1] and in data set [7] was “inactive” in each case. The Activity came to 35% in [2], 14% in data set [3] and 89% in data set [4]. The results for the IC50 in [5] (read-out: IC50) and in data set [6] were 20.5 µM and 0.1 µM, respectively.
As to `CCOC(=O)c1c(CCc2cccc(Cl)c2)[nH]c2ccc(O)cc12`, the Activity in data set [3] worked out at 65%.
As to `CCOC(=O)c1c(Cc2cccc(Cl)c2)[nH]c2c1cc(O)c1ccc(-c3ccccc3)cc12`, the figures for the Activity in data set [3] and in [4] were 28% and 66%, respectively. Moreover, the IC50 in data set [6] is 2.8 µM.
In the case of `CCOC(=O)c1c(Cc2cccc(OC)c2)[nH]c2c1cc(O)c1ccccc12`, the Activity in data set [4] stood at 89%.
As for `CCOC(=O)c1c(Nc2cccc(Cl)c2)[nH]c2ccc(O)cc12`, the Activity in data set [3] worked out at 83%.
For the molecule `Cc1ccc(-c2cc(C(F)(F)F)nn2-c2ccc(S(N)(=O)=O)cc2)cc1`, the inhibition result in data set [8] was “Active”.
On to `CCOC(=O)c1c(Cc2cccc(Cl)c2)n(-c2ccc(-c3ccccc3)cc2)c2ccc(O)cc12`, for which the Activity in data set [3] is 25%. In data set [4], the inhibition result was “inactive”. Further, the IC50 in [6] stood at 3.1 µM.
Take `CCOC(=O)c1c(CCc2cccc(Cl)c2)[nH]c2c1cc(O)c1ccccc12`: in data set [3], the Activity was found to be 57%.
In the case of `CCOC(=O)c1c(Cc2cccc(F)c2)[nH]c2c1cc(O)c1ccccc12`, the Activity in [3] was determined as 5%. In addition, in [4], the inhibition result is “inactive”. Besides, the IC50 in [6] amounted to 0.5 µM.
With `CCOC(=O)c1c(Cc2cccc(Cl)c2)n(Cc2ccccc2)c2c1cc(O)c1ccccc12`, the Activity in data set [2] stood at 35%. Also, in data set [3], the inhibition entry is “inactive”.
With `CC(C)c1ccc2c(c1)c(SC(C)(C)C)c(CC(C)(C)C(=O)O)n2Cc1ccc(Cl)cc1`, the Activity was 37% in data set [2] and 42% in [4]. In addition, in data set [9], the inhibition entry is “inactive”. The inhibition result in data set [10] and in data set [11] was “Active” throughout. In data set [12], this molecule had an inhibition of 82%.
With `CCOC(=O)c1c(Cc2cccc(Br)c2)[nH]c2c1cc(O)c1ccccc12`, the Activity in data set [4] came out at 82%.
Consider `CCOC(=O)c1c(Cc2cccc(Cl)c2)[nH]c2c1cc(O)c1cc(OC)c(OC)cc12`, for which, in [4], the inhibition entry is “inactive”.
Regarding `CCOC(=O)c1c(Cc2ccc(Cl)cc2)[nH]c2c1cc(O)c1ccccc12`, the Activity in [3] and in data set [4] was 26% in each case. Besides, in [6], the IC50 is 3.4 µM.
For the molecule `CCOC(=O)c1c(Nc2cccc(Cl)c2)[nH]c2c1cc(O)c1ccccc12`, the Activity in data set [2] was 35%; in data set [3], 13%; in [14], “Non-toxic”. For the same molecule, the inhibition in data set [13] was determined as 31%. The inhibition result in [4] and in [7] was “inactive” throughout. Besides, the IC50 result is “Dose-dependent effect” in data set [5] (a549), 7.9 µM in data set [5] (read-out: IC50) and 1.6 µM in data set [6].
As for `CCOC(=O)c1c(Cc2cccc(Cl)c2)[nH]c2ccc(O)cc12`, in data set [3], the Activity turned out to be 55%.
For orientation: inhibition in vivo means the drop in the measured response relative to a control, in per cent. On to `COc1ccc2c(c1)c(CC(=O)O)c(C)n2C(=O)c1ccc(Cl)cc1` [INDOMETHACIN], for which the inhibition result in data set [15] and in data set [16] was “Active” throughout. In addition, in [17], the inhibition in vivo at 5 mg/kg was determined as 57%.
